What was measured:
[1] = target: E7 LxCxE peptide LxCxE peptide (Human papillomavirus type 16) (UniProt P03129); conditions: cited from earlier work
[2] = tested on: SiHa cells; assay: Flow cytometry, DNA content by propidium iodide staining; assay type: cell-based, human; conditions: 2 µM, 48 hours
Procedure, shortened: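 Cells seeded at 1×105 per 60 mm dish; next day test compound or DMSO added for 48 hr. Cells trypsinized, PBS-washed, fixed in 80% ethanol, pelleted 500g 5 min, stained with PI (100 µL 2mg/ml PI plus 10 µg RNase A in 10 mL PBS). DNA content analysed by flow cytometry; apoptotic fraction taken from area under the corresponding histogram region.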

[3] = target: T1, GST-pRbABC (residues 376–928) (UniProt P06400 376-928); assay: ELISA
T1 sequence (looked up): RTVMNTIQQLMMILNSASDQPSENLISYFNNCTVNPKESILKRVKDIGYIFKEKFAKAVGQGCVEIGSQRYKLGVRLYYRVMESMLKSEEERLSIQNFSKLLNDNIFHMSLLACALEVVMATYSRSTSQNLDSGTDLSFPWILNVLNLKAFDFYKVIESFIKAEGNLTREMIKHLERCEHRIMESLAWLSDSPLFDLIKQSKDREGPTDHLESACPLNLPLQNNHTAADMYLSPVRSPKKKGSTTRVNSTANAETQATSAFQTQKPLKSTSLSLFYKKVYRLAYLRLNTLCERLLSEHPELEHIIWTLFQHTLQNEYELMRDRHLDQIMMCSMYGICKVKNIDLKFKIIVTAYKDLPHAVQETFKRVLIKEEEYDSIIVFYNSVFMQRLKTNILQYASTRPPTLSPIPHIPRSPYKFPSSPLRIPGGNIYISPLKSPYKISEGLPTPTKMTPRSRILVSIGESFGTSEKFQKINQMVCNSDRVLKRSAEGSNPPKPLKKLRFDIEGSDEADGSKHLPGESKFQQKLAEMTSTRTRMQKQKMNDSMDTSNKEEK

Sequence of pRb (P06400 2-928): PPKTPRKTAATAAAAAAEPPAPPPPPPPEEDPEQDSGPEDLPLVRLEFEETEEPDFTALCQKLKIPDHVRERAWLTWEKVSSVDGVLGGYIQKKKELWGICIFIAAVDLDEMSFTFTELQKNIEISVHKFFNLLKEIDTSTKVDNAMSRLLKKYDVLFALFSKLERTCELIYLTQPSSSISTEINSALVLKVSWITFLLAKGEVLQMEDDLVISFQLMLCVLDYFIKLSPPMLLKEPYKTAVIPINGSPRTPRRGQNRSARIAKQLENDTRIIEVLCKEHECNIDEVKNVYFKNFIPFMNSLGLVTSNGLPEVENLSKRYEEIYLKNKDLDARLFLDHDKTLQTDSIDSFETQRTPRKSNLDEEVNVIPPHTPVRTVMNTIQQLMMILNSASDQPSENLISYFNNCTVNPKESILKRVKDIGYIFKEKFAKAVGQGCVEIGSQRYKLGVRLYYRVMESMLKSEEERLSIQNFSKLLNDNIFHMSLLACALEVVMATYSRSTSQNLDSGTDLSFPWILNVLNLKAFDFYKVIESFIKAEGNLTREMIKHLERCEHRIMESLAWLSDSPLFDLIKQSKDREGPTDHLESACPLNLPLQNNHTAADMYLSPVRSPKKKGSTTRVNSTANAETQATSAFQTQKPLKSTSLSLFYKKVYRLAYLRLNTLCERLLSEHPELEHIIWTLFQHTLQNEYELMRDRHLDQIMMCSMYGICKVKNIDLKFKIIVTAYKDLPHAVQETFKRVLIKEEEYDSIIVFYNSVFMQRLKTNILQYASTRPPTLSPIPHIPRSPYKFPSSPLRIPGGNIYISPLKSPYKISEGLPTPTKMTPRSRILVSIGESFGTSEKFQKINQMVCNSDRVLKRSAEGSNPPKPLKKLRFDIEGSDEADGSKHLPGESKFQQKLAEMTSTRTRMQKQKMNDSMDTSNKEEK
Sequence of E7 LxCxE peptide LxCxE peptide (Human papillomavirus type 16) (P03129 whole entry, looked up): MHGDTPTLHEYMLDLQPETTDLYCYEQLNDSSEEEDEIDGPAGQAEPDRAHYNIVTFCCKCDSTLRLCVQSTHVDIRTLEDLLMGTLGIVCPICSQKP

Molecule | binding result [3] | further results
pRb (from UniProt P06400) |  | Kd [1]: 110 nM
CN[C@@H]1C[C@H]2O[C@@](C)([C@@H]1OC)n1c3ccccc3c3c4c(c5c6ccccc6n2c5c31)C(=O)NC4 [staurosporine, Staurosporine] |  | apoptotic cells [2]: 34.3%
6xHis-HPV1AE7_(CR2-3) (residues 16–93) (domain or fragment) EPSVLDLDLYCYEEVPPDDIEEELVSPQQPYAVVASCAYCEKLVRLTVLADHSAIRQLEELLLRSLNIVCPLCTLQRQ | binds | 
6xHis-Ad5E1A_(CR1-3) (residues 36–189) (domain or fragment) SHFEPPTLHELYDLDVTAPEDPNEEAVSQIFPDSVMLAVQEGIDLLTFPPAPGSPEPPHLSRQPEQPEQRALGPVSMPNLVPEVIDLTCHEAGFPPSDDEDEEGEEFVLDYVEHPGHGCRSCHYHRRNTGDPDIMCSLCYMRTCGMFVYSPVSE | binds | 

Reference: publication PMC3334872 (Chemistry & biology, 2012)
